Bioassay records (PubChem)
Dynein cargo inh: dynein cargo transport inhibition; 3617.4 mouse cells, GR-EGFP nuclear translocation imaging; test concentration mostly 20 µM; stimulated with dexamethasone, 1 µM; hits give low values; z-score, hits read low; 220,000 compounds, 0.47% hits;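 active = plate z-score of nuclear minus cytoplasmic receptor signal below a set negative limit, without overly bright fluorescence or cell loss, cut at about -3.5 in these data, passing the limit was not always enough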;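 also: z-score of nuclear minus cytoplasmic ring GR-EGFP intensity difference per well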
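Buffer or medium: tet-free medium with charcoal-stripped serum / Also added: dexamethasone agonist, 1.0 µM final, for 30 min / Timing: induction 48 h, compound 1 h, agonist 30 min / Measured by: high-content fluorescence imaging after fixation / Read-out: nuclear-to-cytoplasmic GR-EGFP distribution per well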
PTEN del growth: PTEN-deleted cell growth suppression; viability, % at 10 µM; HCT116 PTEN-null viability, CellTiter-Glo, 60 h; hits give low values; AID 827; 140,000 compounds, 1.2% hits;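 active = viability at or below a set limit, 4 SD under the median of all tested compounds, cut at about 3.7% in these data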;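 also: PTEN knockout HCT116 line with beta catenin targeted HCT116 as companion control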
Autophagy mod: alters autophagy in cells | MEF GFP-LC3 puncta imaging; test concentration mostly 10 µM | calls only at 10 µM (by protocol) | 190,000 compounds, 0.98% hits | AID 463193;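 active = percentage of spot-positive cells more than 3 SD above its plate mean, without a fluorescence outlier flag or 80% toxicity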;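 also: spot-positive cell cutoff set from DMSO-treated cells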
bCat KO growth: beta-catenin-lacking colon tumor cell growth suppression | 140,000 compounds, 1.5% hits | viability, % at 10 µM | HCT116 beta-catenin knockout viability, CellTiter-Glo, 60 h; hits give low values;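 active = viability at or under a set limit, the compound median less 4 SD, cut at about 6% in these data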;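 also: 0% = Hyamine 1622 control at 20 µM and 100% = untreated cell control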
Lmaj promast: Leishmania major promastigote growth inhibition. inhibition, % at 10 µM. AID 1063. Leishmania major promastigotes, resazurin fluorescence viability. 200,000 compounds, 9% hits; in the data active = inhibition above about 50%;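 also: promastigotes grown with compound for 44 hours at 28 °C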
The depositor's hits bear a star; i = inactive; nt = no result shown; + = active, no number. This is a sample that favours compounds with a hit; in the whole collection about 9.2% have one here.

SMILES	Dynein cargo inh	PTEN del growth	Autophagy mod	bCat KO growth	Lmaj promast
O=C1NC(=Nc2ccc(F)cc2)CS1	1.68	nt	+	nt	15.8
COc1cccc(CN2CCC(N(CCc3ccccc3)Cc3ccccc3)CC2)c1OC	0.139	8.9	i	11.5	99.2*
CSc1nc2sc3c(c2c2nnnn12)CC(C)(C)OC3	0.264	nt	i	nt	-3.2
N#Cc1c(-c2ccccc2)cc(-c2ccccc2)nc1Br	-0.586	101.4	i	91.4	49.6
O=C1N(CCCCN2C(=O)C3(OCCO3)c3ccccc32)c2ccccc2C12OCCO2	-0.246	77.6	i	85.7	59.5*
CC(C)NC(=S)N(CCc1ccncc1)C(C)C	-1.13	nt	i	nt	-2.2
COc1ccc(S(=O)(=O)N2CCN(CC(=O)Nc3ccc(C)c(F)c3)CC2)cc1	-0.334	76.2	i	68.6	8.9
O=C(CSc1nnc(-c2ccc(O)cc2)n1Cc1ccco1)c1ccccc1	-0.573	104.1	i	89.9	54.0*
CCOC(=O)N1CCC(n2c(SCC(=O)Nc3nccs3)nc3ccsc3c2=O)CC1	-0.281	85.0	i	85.8	24.0
Cc1noc(C)c1S(=O)(=O)N1CCC(C(=O)N2CCC(N3CCCCC3)CC2)CC1	-0.211	98.9	i	98.0	-4.8
Cc1oc(-c2ccc(Cl)cc2)nc1CN1CCC(C(=O)NCCCN2CCOCC2)CC1	-0.636	56.3	i	68.4	100.5*
Cc1noc(C)c1CN1C(=O)NC2(CCCCCCC2)C1=O	0.0326	97.9	i	97.3	100.0*
Cc1ccccc1C(=O)NCCN1CCOCC1	-1.66	nt	i	nt	5.0
CC(=O)/C=C/c1ccc2ccccc2n1	-1.62	1.2*	i	1.5*	100.4*
CC1CCN(CCCn2c(=S)[nH]c3ccccc3c2=O)CC1	-0.443	91.9	i	102.1	99.8*
Cc1cc(C)nc(-n2nc(C)cc2NC(=O)CN2CCc3ccccc3C2)n1	1.51	2.7*	i	5.1*	54.2*
CCC(CO)NCc1ccc(OC2CCCC2)cc1 (stereo not drawn)	-1.16	99.4	i	88.2	85.8*
Cc1ccc(OCCC(=O)N2CCN(c3ccc(O)cc3)CC2)cc1	-0.983	nt	nt	nt	nt
O=C(CSc1nnc(CCc2ccccc2)n1-c1ccc(Cl)cc1)c1ccccc1	-0.73	68.3	i	81.2	13.8
O=C(CC1SC(=Nc2ccc(OC(F)F)cc2)N(CCN2CCOCC2)C1=O)Nc1ccccc1 (stereo not drawn)	1.48	nt	nt	nt	nt
O=C(Nc1cccc(NC(=O)c2ccco2)c1)c1ccc2c(c1)OCO2	-0.444	88.4	i	90.4	81.0*
COC(=O)[C@@H]1C[C@@]2(O)[C@H](O)[C@H](O)[C@H](O)C[C@H]2N1Cc1ccc(-c2ccccc2)cc1	0.312	nt	nt	nt	nt
CN(C)CCCN(CCCN(C)C)C(=S)Nc1ccc(S(=O)(=O)N2CCOCC2)cc1	3.67	nt	nt	nt	nt
O=C(Cn1nnc(-c2ccc(S(=O)(=O)N3CCCC3)cc2)n1)Nc1ccccc1-n1cccc1	0.242	99.0	i	99.3	95.5*
CC(C)(O)C(=O)NNC(=S)Nc1cccc(C(F)(F)F)c1	-0.0239	nt	i	nt	2.8
SMILES	Dynein cargo inh	PTEN del growth	Autophagy mod	bCat KO growth	Lmaj promast
Cc1ccc(-c2csc(N(CC3CCCO3)C(=O)c3ccco3)n2)cc1 (stereo not drawn)	-0.487	43.8	i	46.8	75.8*
Cc1cc2c(cc(C(=O)OC(C(=O)NCc3ccco3)C(C)C)n2C)o1 (stereo not drawn)	1.29	83.4	i	87.2	99.3*
O=C(NCc1ccc(F)cc1)c1ccc(Br)o1	0.245	nt	i	nt	-1.7
COc1ccc(NC(=O)/C(Cl)=C(/Cl)S(=O)Cc2ccc(Cl)cc2)cn1 (stereo not drawn)	-5.44*	nt	i	nt	100.4*
COc1ccc(-c2cc(C(F)F)n3ncc(C(=O)Nc4cccc(S(=O)(=O)N5CCOCC5)c4)c3n2)cc1	0.364	nt	i	nt	65.2*
CC1=C(C(=O)N2CCOCC2)C(c2ccc(Br)cc2)NC(=S)N1c1ccccc1 (stereo not drawn)	-0.414	nt	i	nt	48.9
Cc1cc(C)nc(Nc2ncc(O)n2-c2ccc(Br)cc2)n1	-0.0129	nt	i	nt	3.4
O=C(COc1ccc(Cl)cc1Br)NNC(=O)C(=O)N1CCCCC1	-1.05	92.4	i	91.6	-11.2
Nc1cnccc1C(=O)O	-0.618	nt	i	nt	-7.0
CC(C)CC(=O)NC(=S)Nc1ccc(S(=O)(=O)Nc2nccs2)cc1	-0.25	102.2	+	97.9	54.8*
O=C(Nc1ccc(Cc2ccncc2)cc1)C1CCC(N2C(=O)C3C4C=CC(C5CC45)C3C2=O)CC1 (stereo not drawn)	0.885	79.3	i	82.2	51.6*
